# Activity calls are given as the source filed them. The rule behind the calls is not given here.
# Legend:
# HeLa [1] = assay: Cellular uptake in human HeLa cells assessed as localization to cytoplasm at 8 uM after 4 hrs by confocal laser microscopy; type: ADME, cell-based
# Procedure, shortened: (§1)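 HeLa cells seeded (2 × 10^5) on coverslips, treated 24 h later with squaraine for 3 h (figure legend states 4 h), then irradiated with a metal halogen white lamp at 15 J/cm2. Cells were fixed with PFA, permeabilized with Triton X-100 (0.1% in PBS) and nuclei stained with Hoechst. Localization was imaged by confocal laser microscopy.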
# HeLa [2] = assay: Cellular uptake in human HeLa cells assessed as localization to nucleus at 8 uM after 4 hrs by confocal laser microscopy; type: ADME, cell-based; procedure, shortened: as §1
# HeLa [3] = assay: Photocytotoxicity against human HeLa cells assessed as cell growth arrest at 9.6 uM for 3 hrs followed by 15 J/mc2 irradiation measured 72 hrs after irradiation by resazurin proliferation assay; type: functional, cell-based
# Procedure, shortened: (§2)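 HeLa cells were given squaraine, irradiated with light (15 J/cm2), and followed for up to 72 h after light treatment for proliferation. Controls were cells treated only with light.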
# HeLa [4] = assay: Photocytotoxicity against human HeLa cells assessed as induction of lipid peroxidation-mediated malondialdehyde production at 9.6 uM for 3 hrs followed by 15 J/mc2 irradiation by TBARS assay relative to untreated control; type: functional
# MCF7 [5] = assay: Photocytotoxicity against human MCF7 cells assessed as induction of lipid peroxidation-mediated malondialdehyde production at 1.8 uM for 3 hrs followed by 15 J/mc2 irradiation by TBARS assay relative to untreated control; type: functional, cell-based
# MCF7 [6] = assay: Photocytotoxicity against human MCF7 cells assessed as induction of lipid peroxidation-mediated malondialdehyde production at 9.6 uM for 3 hrs followed by 15 J/mc2 irradiation by TBARS assay relative to untreated control; type: functional, cell-based
# HeLa [7] = assay: Photocytotoxicity against human HeLa cells assessed as apoptotic cells at 9.6 uM for 3 hrs followed by 15 J/mc2 irradiation by annexin V/propidium iodide staining-based FACS flow cytometry (Rvb=1.3%); type: functional
# HeLa [8] = assay: Photocytotoxicity against human HeLa cells assessed as necrotic cells at 9.6 uM for 3 hrs followed by 15 J/mc2 irradiation by annexin V/propidium iodide staining-based FACS flow cytometry (Rvb=1.0%); type: functional
# HeLa [9] = assay: Photocytotoxicity against human HeLa cells assessed as necrotic cells at 9.6 uM for 3 hrs followed by 15 J/mc2 measured 72 hrs irradiation by propidium iodide staining; type: functional, cell-based
# Procedure, shortened: (§3)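 HeLa cells (2.5 × 10^5, six-well) were treated with squaraine the next day and photoactivated. The medium was then replaced with fresh medium containing Hoechst and PI (both 2 μg/mL). Living cells were time-lapse imaged at 37 °C, 5% CO2 over 72 h, with necrotic (PI-red, swollen) and apoptotic (shrinkage, blebbing, apoptotic bodies) morphology scored. Controls had no squaraine.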
# HeLa [10] = assay: Induction of apoptosis in human HeLa cells assessed as apoptotic bodies at 9.6 uM for 3 hrs followed by 15 J/mc2 measured 72 hrs irradiation by propidium iodide staining; type: functional, cell-based; procedure, shortened: as §3
# HeLa [11] = assay: Induction of apoptosis in human HeLa cells assessed as caspase 3/7 activation at 9.6 uM for 3 hrs followed by 15 J/mc2; type: functional, cell-based
# Procedure, shortened: (§4)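 HeLa cells (5000/well) were incubated 3 h with squaraine and irradiated at 15 J/cm2. Caspase-3/7 activity was measured 2.5, 16 and 22 h after light using a homogeneous fluorogenic reagent (substrate 1:100 in buffer, 1:1 with sample), with ex 485/em 530 nm. Values are means ± SDs of at least two independent experiments.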
# HeLa [12] = assay: Photocytotoxicity against human HeLa cells treated for 3 hrs followed by 15 J/mc2 irradiation measured 24 hrs after irradiation by resazurin proliferation assay; type: functional
# Procedure, shortened: (§5)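 Cells were seeded to reach plateau growth: HeLa and B78-H1 at 5000, HepG2 and MCF-7 at 7000 cells/well. They were incubated 3 h with increasing squaraine concentrations (DMSO stock, final DMSO <0.2%, DMSO-matched control), then irradiated 30 min with a metal halogen lamp (15 J/cm2). Resazurin proliferation was read 24 h later as % of untreated fluorescence. IC50 was estimated from dose-response plots; means ± SDs of three independent experiments.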
# HepG2 [13] = assay: Photocytotoxicity against human HepG2 cells treated for 3 hrs followed by 15 J/mc2 irradiation measured 24 hrs after irradiation by resazurin proliferation assay; type: functional; procedure, shortened: as §5
# HeLa [14] = assay: Cellular uptake in human HeLa cells assessed as localization to cytoplasm at 1 uM after 4 hrs by confocal laser microscopy; type: ADME, cell-based; procedure, shortened: as §1
# HeLa [15] = assay: Cellular uptake in human HeLa cells assessed as localization to nucleus at 1 uM after 4 hrs by confocal laser microscopy; type: ADME, cell-based; procedure, shortened: as §1
# HeLa [16] = assay: Cytotoxicity against human HeLa cells under dark condition after 24 hrs by resazurin proliferation assay; type: cell-based
# Procedure, shortened: (§6)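 Cells were seeded to reach plateau growth: HeLa and B78-H1 at 5000, HepG2 and MCF-7 at 7000 cells/well. They were exposed to increasing squaraine concentrations in the dark, with compound from DMSO diluted in medium (final DMSO <0.2%). Viability was measured by resazurin fluorescence as RFU treated/RFU untreated × 100. Values are means ± SDs of three independent experiments.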
# HepG2 [17] = assay: Cytotoxicity against human HepG2 cells under dark condition after 24 hrs by resazurin proliferation assay; type: cell-based; conditions: hepg2, 24 h; procedure, shortened: as §6
# [18] = Cytotoxicity against mouse B78H1 cells under dark condition after 24 hrs by resazurin proliferation assay; type: cell-based; conditions: b78h1, 24 h; procedure, shortened: as §6
# MCF7 [19] = assay: Cytotoxicity against human MCF7 cells under dark condition after 24 hrs by resazurin proliferation assay; type: cell-based; conditions: mcf7, 24 h; procedure, shortened: as §6
# HeLa [20] = assay: Cytotoxicity against human HeLa cells under dark condition at 5 uM after 24 hrs by resazurin proliferation assay; type: cell-based; procedure, shortened: as §6
# HepG2 [21] = assay: Cytotoxicity against human HepG2 cells under dark condition at 5 uM after 24 hrs by resazurin proliferation assay; type: cell-based; conditions: hepg2, 24 h; procedure, shortened: as §6
# [22] = Cytotoxicity against mouse B78H1 cells under dark condition at 5 uM after 24 hrs by resazurin proliferation assay; type: cell-based; conditions: b78h1, 24 h; procedure, shortened: as §6
# MCF7 [23] = assay: Cytotoxicity against human MCF7 cells under dark condition at 5 uM after 24 hrs by resazurin proliferation assay; type: cell-based; conditions: mcf7, 24 h; procedure, shortened: as §6
# HUVEC = assay: Cytotoxicity against HUVEC cells under dark condition after 24 hrs by resazurin proliferation assay; type: cell-based; conditions: human
# Mus musculus [24] = assay: Toxicity in C57BL/6 mouse bearing mouse B78H1 cells assessed as mortality at 3 umol/kg, iv measured after 1 week; type: organism-based; conditions: in vivo, 168 h
# Procedure, shortened: (§7)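 Squaraine given to mice at 3 μmol/kg (the dose used for PDT experiments), formulated in small unilamellar dioleoylphosphatidylcholine liposomes and injected.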
# Mus musculus [25] = assay: Toxicity in C57BL/6 mouse bearing mouse B78H1 cells assessed as behavioral changes at 3 umol/kg, iv measured for 1 week; type: organism-based; conditions: in vivo, 168 h; procedure, shortened: as §7
# [26] = Photocytotoxicity against mouse B78H1 cells treated for 3 hrs followed by 15 J/mc2 irradiation measured 24 hrs after irradiation by resazurin proliferation assay; type: functional; procedure, shortened: as §5
# MCF7 [27] = assay: Photocytotoxicity against human MCF7 cells treated for 3 hrs followed by 15 J/mc2 irradiation measured 24 hrs after irradiation by resazurin proliferation assay; type: functional; procedure, shortened: as §5
# HeLa [28] = assay: Photocytotoxicity against human HeLa cells assessed as cell growth arrest at 1.5 uM for 3 hrs followed by 15 J/mc2 irradiation measured 72 hrs after irradiation by resazurin proliferation assay; type: functional, cell-based; procedure, shortened: as §2
# HeLa [29] = assay: Photocytotoxicity against human HeLa cells assessed as induction of lipid peroxidation-mediated malondialdehyde production at 1.8 uM for 3 hrs followed by 15 J/mc2 irradiation by TBARS assay relative to untreated control; type: functional
# HeLa [30] = assay: Photocytotoxicity against human HeLa cells assessed as apoptotic cells at 1.5 uM for 3 hrs followed by 15 J/mc2 irradiation by annexin V/propidium iodide staining-based FACS flow cytometry (Rvb=1.3%); type: functional
# HeLa [31] = assay: Photocytotoxicity against human HeLa cells assessed as necrotic cells at 1.5 uM for 3 hrs followed by 15 J/mc2 irradiation by annexin V/propidium iodide staining-based FACS flow cytometry (Rvb=1.0%); type: functional
# HeLa [32] = assay: Photocytotoxicity against human HeLa cells assessed as necrotic cells at 1.5 uM for 3 hrs followed by 15 J/mc2 measured 72 hrs irradiation by propidium iodide staining; type: functional, cell-based; procedure, shortened: as §3
# HeLa [33] = assay: Induction of apoptosis in human HeLa cells assessed as apoptotic bodies at 1.5 uM for 3 hrs followed by 15 J/mc2 measured 72 hrs irradiation by propidium iodide staining; type: functional, cell-based; procedure, shortened: as §3
# HeLa [34] = assay: Induction of apoptosis in human HeLa cells assessed as caspase 3/7 activation at 1.5 uM for 3 hrs followed by 15 J/mc2; type: functional, cell-based; procedure, shortened: as §4
smiles,measurement,setting,value
CCCCCC[n+]1c(/C=C2\C(=O)C(c3ccc(-c4ccc(-c5ccc(C6=C([O-])/C(=C\c7sc8ccccc8[n+]7CCCCCC)C6=O)s5)s4)s3)=C2[O-])sc2ccccc21,Drug uptake,HeLa [1],Active
same,Drug uptake,HeLa [2],Not Active
same,Activity,HeLa [3],Active
same,fold change (FC),HeLa [4],4
same,Activity,MCF7 [5],Active
same,Activity,MCF7 [6],Active
same,Activity,HeLa [7],8.8%
same,Activity,HeLa [8],25.9%
same,Activity,HeLa [9],Active
same,Activity,HeLa [10],Active
same,Activity,HeLa [11],Active
CCCCCCN1/C(=C/C2=C([O-])C(=C\c3sc4ccccc4[n+]3CCCCCC)/C2=O)Sc2ccccc21,Activity,HeLa [12],80%
same,Activity,HepG2 [13],80%
same,Drug uptake,HeLa [14],Active
same,Drug uptake,HeLa [15],Not Active
same,Activity,HeLa [16],Non-toxic
same,Activity,HepG2 [17],Non-toxic
same,Activity,[18],Non-toxic
same,Activity,MCF7 [19],Non-toxic
same,Activity,HeLa [20],Toxic
same,Activity,HepG2 [21],Toxic
same,Activity,[22],Toxic
same,Activity,MCF7 [23],Toxic
same,Activity,HUVEC,Non-toxic
same,Activity,Mus musculus [24],Non-toxic
same,Activity,Mus musculus [25],Non-toxic
same,Activity,[26],80%
same,Activity,MCF7 [27],80%
same,Activity,HeLa [28],Active
same,fold change (FC),HeLa [29],4
same,Activity,MCF7 [5],Active
same,Activity,MCF7 [6],Active
same,Activity,HeLa [30],3.9%
same,Activity,HeLa [31],9.5%
same,Activity,HeLa [32],Active
same,Activity,HeLa [33],Active
same,Activity,HeLa [34],Active

# Source: ChEMBL document CHEMBL1154927, “Photooxidation and Phototoxicity of pi-extended squaraines” (J Med Chem, 2010)
